Results of several laboratories.
Each line is one published result; the experiments were not run side by side.
BCHE: Cholinesterase (BCHE, Equus caballus, UniProt P81908)
PTGS1: Prostaglandin G/H synthase 1 (PTGS1, Ovis aries, UniProt P05979)
AGTR2: Type-2 angiotensin II receptor (AGTR2, Homo sapiens, UniProt P50052)

| Compound | target | observed | mode | method | concentration | inhibition |
| --- | --- | --- | --- | --- | --- | --- |
| COc1cc2c(cc1OC)C(=O)N(Cc1n[nH]c3ccccc13)C2 | BCHE | enzyme activity | inhibitor | Ellman | 1 µM | -2.7% |
| Nc1ccc(-c2ccccc2)c(-c2nc3ccccc3s2)c1 | PTGS1 | enzyme activity | inhibitor | absorbance | 10 µM | 59.1% |
| COc1cc2c(cc1OC)C(=O)N(Cc1nccc3ccccc13)C2 | BCHE | enzyme activity | inhibitor | Ellman | 1 µM | 2% |
| C[C@H](C(=O)N[C@H]1COc2ccccc2[C@@H]1S(C)(=O)=O)c1ccc(F)cc1 | AGTR2 | cell-free assay | – | – | 10 µM | 4% |
| O=C(Nc1ccc(F)c(C(F)(F)F)c1)Nc1nnc(-c2ccncc2)s1 | RecQ-like DNA helicase BLM (BLM, Homo sapiens, UniProt P54132) | enzyme activity | inhibitor | – | 50 µM | 99% |
| NS(=O)(=O)c1ccc(-c2ncc(Cl)cc2-c2nc3ccccc3s2)cc1 | PTGS1 | enzyme activity | inhibitor | absorbance | 10 µM | 6.6% |
| COc1cc2c(cc1OC)C(=O)N(CC1CCN(Cc3ccncc3)CC1)C2 | BCHE | enzyme activity | inhibitor | Ellman | 1 µM | 8.2% |
| CN(CCN1CCC(OC(=O)Nc2ccccc2-c2ccccc2)CC1)C(=O)c1ccc(CN2CCC(C(N)=O)CC2)cc1 | AGTR2 | ligand displacement | – | radioligand | 1 µM | -4% |
| Cn1cc(-c2cccc(N3CCc4c(sc5c4CC(C)(C)C5)C3=O)c2CO)cc(Nc2ccncn2)c1=O | SRSF protein kinase 2 (SRPK2, Homo sapiens, UniProt P78362) | enzyme activity | inhibitor | – | 1 µM | -3% |
| CS(=O)(=O)c1ccc(-c2ncccc2-c2nc3ccccc3s2)cc1 | PTGS1 | enzyme activity | inhibitor | absorbance | 10 µM | 21.5% |
| COc1cc2c(cc1OC)C(=O)N(Cc1ccc3ccccc3n1)C2 | BCHE | enzyme activity | inhibitor | Ellman | 1 µM | -0.7% |
| Cn1cc(-c2cc(F)cc(N3CCn4c(cc5c4CCCC5)C3=O)c2CO)cc(Nc2ccc(N3CCN(C4COC4)CC3)cn2)c1=O | Serine/threonine-protein kinase MRCK alpha (CDC42BPA, Homo sapiens, UniProt Q5VT25) | enzyme activity | inhibitor | – | 0.1 µM | 2% |
| CN(C)Cc1ccc(-c2nc3ccccc3s2)c(-c2ccc(O)cc2)c1 | PTGS1 | enzyme activity | inhibitor | absorbance | 10 µM | 14.2% |
| COCc1c(-c2cc3cc(C)cc(OC)c3s2)c2c(N)ncnn2c1CN1CCNC(=O)C1 | AGTR2 | ligand displacement | – | radioligand | 10 µM | 9% |
| COc1cc2c(cc1OC)C(=O)N(CCc1c[nH]c3ccccc13)C2 | BCHE | enzyme activity | inhibitor | Ellman | 1 µM | 0.7% |
| CS(=O)(=O)c1ccc(-c2ncc(Cl)cc2-c2nc3ccccc3s2)cc1 | PTGS1 | enzyme activity | inhibitor | absorbance | 10 µM | 0% |
| COc1nccc(CN2Cc3cc(OC)c(OC)cc3C2=O)n1 | BCHE | enzyme activity | inhibitor | Ellman | 1 µM | 6.1% |
| Cc1ccc(-c2nc3ccccc3s2)c(-c2ccc(S(C)(=O)=O)cc2)c1 | PTGS1 | enzyme activity | inhibitor | absorbance | 10 µM | 9.7% |
| COc1cc2c(cc1OC)C(=O)N(CC1CCN(Cc3ccc(F)nc3)CC1)C2 | BCHE | enzyme activity | inhibitor | Ellman | 1 µM | -4.8% |
| Cc1ncc(C)n2nc(/C=C/c3nc(N4CCCC4)cc(N4CCOCC4)n3)nc12 | cGMP-inhibited 3',5'-cyclic phosphodiesterase 3B (PDE3B, Homo sapiens, UniProt Q13370) | enzyme activity | inhibitor | – | 10 µM | 15% |
| Cc1ccc(-c2nc3ccccc3s2)c(-c2ccc(O)cc2)c1 | PTGS1 | enzyme activity | inhibitor | absorbance | 10 µM | 8.4% |
| C#Cc1n[nH]c2c(-c3cn(C(C)c4ccccn4)c(=O)[nH]c3=O)cc(F)cc12 (stereo not shown) | Serine/threonine-protein kinase MARK1 (MARK1, Homo sapiens, UniProt Q9P0L2) | enzyme activity | inhibitor | – | 1 µM | 11.2% |
